ChEMBL document CHEMBL4325889, “Natural products hybrids: 3,5,4'-Trimethoxystilbene-5,6,7-trimethoxyflavone chimeric analogs as potential cytotoxic agents against diverse human cancer cells” (Eur J Med Chem, 2019)
Active and inactive are the calls of the source. The rule behind the calls is not given here.

Tests used:
HCT-15 = assay: Growth inhibition of human HCT15 cells at 10 uM after 48 hrs by SRB assay relative to control; type: functional; conditions: HCT-15, 48 h, read-out: GI
Summary of the method: (§1)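 Screened at the National Cancer Institute by the standard NCI protocol using the sulforhodamine B assay, which measures cellular protein. Single dose of 10 µM. Result is percent growth inhibition; values above 100% mean cell number fell below the initial population. Values are the average of duplicates.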

NCI-H226 = assay: Growth inhibition of human NCI-H226 cells at 10 uM after 48 hrs by SRB assay relative to control; type: functional; conditions: NCI-H226, 48 h, read-out: GI; summary of the method: as §1
L132 = assay: Cytotoxicity against human L-132 cells after 48 hrs by MTT assay; type: cell-based; conditions: L132, 48 h
Summary of the method: (§2)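 Normal human lung epithelial L132 and ovarian epithelial IOSE-80PC cells were tested by MTT viability assay, and IC50 was determined.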

RPMI-8226 = assay: Growth inhibition of human RPMI8226 cells at 10 uM after 48 hrs by SRB assay relative to control; type: functional; conditions: RPMI-8226, 48 h, read-out: GI; summary of the method: as §1
MCF7 = assay: Growth inhibition of human MCF7 cells at 10 uM after 48 hrs by SRB assay relative to control; type: functional; conditions: MCF7, 48 h, read-out: GI; summary of the method: as §1
NCI-H460 = assay: Growth inhibition of human NCI-H460 cells at 10 uM after 48 hrs by SRB assay relative to control; type: functional; conditions: NCI-H460, 48 h, read-out: GI; summary of the method: as §1
NCI-H322M = assay: Growth inhibition of human NCI-H322M cells at 10 uM after 48 hrs by SRB assay relative to control; type: functional; conditions: read-out: GI; summary of the method: as §1
SF-268 = assay: Growth inhibition of human SF268 cells at 10 uM after 48 hrs by SRB assay relative to control; type: functional; conditions: SF-268, 48 h, read-out: GI; summary of the method: as §1
IGROV-1 = assay: Growth inhibition of human IGROV1 cells at 10 uM after 48 hrs by SRB assay relative to control; type: functional; conditions: IGROV-1, 48 h, read-out: GI; summary of the method: as §1
UACC-257 = assay: Growth inhibition of human UACC257 cells at 10 uM after 48 hrs by SRB assay relative to control; type: functional; conditions: UACC-257, 48 h, read-out: GI
Summary of the method: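 NCI screen against its human cancer cell line panel by the standard NCI protocol, SRB protein stain. Single dose of 10 μM. Percent growth inhibition versus control; values above 100% mean the cell population fell below the starting number. Each value is the mean of duplicates.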

ACHN = assay: Growth inhibition of human ACHN cells at 10 uM after 48 hrs by SRB assay relative to control; type: functional; conditions: read-out: GI; summary of the method: as §1
OVCAR-5 = assay: Growth inhibition of human OVCAR5 cells at 10 uM after 48 hrs by SRB assay relative to control; type: functional; conditions: OVCAR-5, 48 h, read-out: GI; summary of the method: as §1
CCRF-CEM = assay: Growth inhibition of human CCRF-CEM cells at 10 uM after 48 hrs by SRB assay relative to control; type: functional; conditions: read-out: GI; summary of the method: as §1
SK-MEL-28 = assay: Growth inhibition of human SK-MEL-28 cells at 10 uM after 48 hrs by SRB assay relative to control; type: functional; conditions: SK-MEL-28, 48 h, read-out: GI; summary of the method: as §1
SF-295 = assay: Growth inhibition of human SF295 cells at 10 uM after 48 hrs by SRB assay relative to control; type: functional; conditions: SF-295, 48 h, read-out: GI; summary of the method: as §1
CAKI-1 = assay: Growth inhibition of human Caki1 cells at 10 uM after 48 hrs by SRB assay relative to control; type: functional; conditions: CAKI-1, 48 h, read-out: GI; summary of the method: as §1
DU-145 = assay: Growth inhibition of human DU145 cells at 10 uM after 48 hrs by SRB assay relative to control; type: functional; conditions: DU-145, 48 h, read-out: GI; summary of the method: as §1
NCI-H23 = assay: Growth inhibition of human NCI-H23 cells at 10 uM after 48 hrs by SRB assay relative to control; type: functional; conditions: NCI-H23, 48 h, read-out: GI; summary of the method: as §1
KM12 = assay: Growth inhibition of human KM12 cells at 10 uM after 48 hrs by SRB assay relative to control; type: functional; conditions: KM12, 48 h, read-out: GI; summary of the method: as §1
RXF 393 = assay: Growth inhibition of human RXF393 cells at 10 uM after 48 hrs by SRB assay relative to control; type: functional; conditions: RXF 393, 48 h, read-out: GI; summary of the method: as §1
[1] = Cytotoxicity against human IOSE-80PC cells after 48 hrs by MTT assay; type: cell-based; summary of the method: as §2
OVCAR-8 = assay: Growth inhibition of human OVCAR8 cells at 10 uM after 48 hrs by SRB assay relative to control; type: functional; conditions: OVCAR-8, 48 h, read-out: GI; summary of the method: as §1
LOX IMVI = assay: Growth inhibition of human LOXIMVI cells at 10 uM after 48 hrs by SRB assay relative to control; type: functional; conditions: read-out: GI; summary of the method: as §1
HeLa [2] = assay: Induction of apoptosis in human HeLa cells assessed as early apoptotic cells at 2.5 uM by Annexin V-FITC/propidium iodide staining based flow cytometry (reference value: 5.7%); type: functional
Summary of the method: (§3)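 HeLa human cervical cancer cells treated with increasing concentrations or for increasing incubation times. Cells stained with annexin V-FITC and propidium iodide and analysed by FACS. Gating: early apoptotic = annexin+/PI−, late apoptotic = annexin+/PI+.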

HeLa [3] = assay: Induction of apoptosis in human HeLa cells assessed as late apoptotic cells after 48 hrs by Annexin V-FITC/propidium iodide staining based flow cytometry (reference value: 3.6%); type: functional; summary of the method: as §3
HeLa [4] = assay: Induction of apoptosis in human HeLa cells assessed as early apoptotic cells after 24 hrs by Annexin V-FITC/propidium iodide staining based flow cytometry (reference value: 2.6%); type: functional; summary of the method: as §3
HeLa [5] = assay: Induction of apoptosis in human HeLa cells assessed as late apoptotic cells at 5 uM by Annexin V-FITC/propidium iodide staining based flow cytometry (reference value: 6.9%); type: functional; summary of the method: as §3
HeLa [6] = assay: Induction of apoptosis in human HeLa cells assessed as necrotic cells at 5 uM by Annexin V-FITC/propidium iodide staining based flow cytometry (reference value: 2.2%); type: functional; summary of the method: as §3
HeLa [7] = assay: Induction of apoptosis in human HeLa cells assessed as necrotic cells after 12 hrs by Annexin V-FITC/propidium iodide staining based flow cytometry (reference value: 0.9%); type: functional; summary of the method: as §3
HeLa [8] = assay: Cell cycle arrest in human HeLa cells assessed as accumulation at sub-G1 phase after 48 hrs by propidium iodide staining based flow cytometry (reference value: 4.43%); type: functional
HeLa [9] = assay: Induction of apoptosis in human HeLa cells assessed as early apoptotic cells after 48 hrs by Annexin V-FITC/propidium iodide staining based flow cytometry (reference value: 2.6%); type: functional; summary of the method: as §3
HeLa [10] = assay: Antiproliferative activity against human HeLa cells after 48 hrs by MTT assay; type: functional, cell-based
Summary of the method: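 HeLa cervical cancer cells, growth inhibition measured by MTT viability assay, and IC50 determined.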

HeLa [11] = assay: Induction of apoptosis in human HeLa cells assessed as live cells at 5 uM by Annexin V-FITC/propidium iodide staining based flow cytometry (reference value: 85.2%); type: functional; summary of the method: as §3
HeLa [12] = assay: Induction of apoptosis in human HeLa cells assessed as live cells after 24 hrs by Annexin V-FITC/propidium iodide staining based flow cytometry (reference value: 92.9%); type: functional; summary of the method: as §3

| Compound | inhibition of growth at 10 µM (HCT-15) [%] | inhibition of growth at 10 µM (NCI-H226) [%] | IC50 (L132) [µM] | inhibition of growth at 10 µM (RPMI-8226) [%] | inhibition of growth at 10 µM (MCF7) [%] | inhibition of growth at 10 µM (NCI-H460) [%] | inhibition of growth at 10 µM (NCI-H322M) [%] | inhibition of growth at 10 µM (SF-268) [%] | inhibition of growth at 10 µM (IGROV-1) [%] | inhibition of growth at 10 µM (UACC-257) [%] | inhibition of growth at 10 µM (ACHN) [%] | inhibition of growth at 10 µM (OVCAR-5) [%] | inhibition of growth at 10 µM (CCRF-CEM) [%] | inhibition of growth at 10 µM (SK-MEL-28) [%] | inhibition of growth at 10 µM (SF-295) [%] | inhibition of growth at 10 µM (CAKI-1) [%] | inhibition of growth at 10 µM (DU-145) [%] | inhibition of growth at 10 µM (NCI-H23) [%] | inhibition of growth at 10 µM (KM12) [%] | inhibition of growth at 10 µM (RXF 393) [%] | further results |
| --- | --- | --- | --- | --- | --- | --- | --- | --- | --- | --- | --- | --- | --- | --- | --- | --- | --- | --- | --- | --- | --- |
| COc1cc2oc(-c3cccc(NC(=O)c4ccc5c(c4)OCO5)c3)cc(=O)c2c(OC)c1OC | 67.9 | 34.3 | 55 | 154 | 56.4 | 72.8 | 56.5 | 51.9 | 53 | 22.7 | 52.2 | 6.14 | 112 | 44.9 | 46.1 | 22.9 | 47.1 | 47.1 | 48.7 | 53.5 | IC50 [1]: > 100 µM; inhibition of growth at 10 µM (OVCAR-8): 53.7%; inhibition of growth at 10 µM (LOX IMVI): 60.5% |
| COc1cc(NC(=O)c2cccc(-c3cc(=O)c4c(OC)c(OC)c(OC)cc4o3)c2)cc(OC)c1OC | 59.3 | 41.5 | > 100 | 99.7 | 65.7 | 70 | 30.5 | 32.9 | 48.2 | 47.2 | 43.3 | 14 | 68.7 | 36.5 | 55 | 59.4 | 45.7 | 51.2 | 54.2 | 46.8 | Activity (HeLa [2]): 11.8%; Activity (HeLa [3]): 39.1%; Activity (HeLa [4]): 13.4%; Activity (HeLa [5]): 13.8%; Activity (HeLa [6]): 5.7%; Activity (HeLa [7]): 1%; Activity (HeLa [8]): 26.61%; Activity (HeLa [9]): 24%; Activity (HeLa [10]): Active; Activity (HeLa [11]): 59.4%; Activity (HeLa [12]): 80.3%; IC50 [1]: 67.6 µM; inhibition of growth at 10 µM (OVCAR-8): 69.1%; inhibition of growth at 10 µM (LOX IMVI): 75.6% |
| COc1cc(NC(=O)c2cccc(-c3cc(=O)c4c(O)c(OC)c(OC)cc4o3)c2)cc(OC)c1OC | 40.1 | 92.3 | > 100 | 73 | 50.6 | 46.2 | 25.6 | 38.1 | 29.6 | 33.9 | 83.7 | 22.6 | 41.9 | 22.6 | 38.5 | 37.5 | 42.8 | 65.1 | 46.1 | 25 | IC50 [1]: > 100 µM; inhibition of growth at 10 µM (OVCAR-8): 76.9%; inhibition of growth at 10 µM (LOX IMVI): 67% |
